ChEMBL document CHEMBL5036335, “Functional Characterization of the Nemertide α Family of Peptide Toxins” (J Nat Prod, 2021)

Experiments:
[1] = biological target: Sodium channel protein type 10 subunit alpha (Rattus norvegicus, UniProt Q62968); assay: Modulator activity at rat Nav1.8 expressed in Xenopus laevis oocytes assessed as elicitation in sodium current measured after 1 to 4 days by two-electrode voltage clamp assay; format: cell-based; settings: oocyte
Procedure, shortened: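 Channel cRNA transcribed from linearized plasmid; 50 nL at 1 ng/nL injected into stage V–VI oocytes. Oocytes held in 96 mM NaCl, 2 mM KCl, 1.8 mM CaCl2, 2 mM MgCl2, 5 mM HEPES pH 7.4 with gentamycin. TEVC at 18–22 °C in the same solution, electrodes 3 M KCl, 0.8–1.5 MΩ. Currents filtered 1 kHz, sampled 20 kHz. EC50 from Hill equation fit.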

[2] = biological target: Sodium channel protein type 9 subunit alpha (Homo sapiens, UniProt Q15858); assay: Modulator activity at human Nav1.7 expressed in Xenopus laevis oocytes assessed as elicitation in sodium current measured after 1 to 4 days by two-electrode voltage clamp assay; format: cell-based, Oocyte
Procedure, shortened: (§1)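 Channel cRNA, with auxiliary subunits rβ1, hβ1 or TipE, transcribed from linearized plasmids; 50 nL of 1 ng/nL injected into stage V–VI X. laevis oocytes, kept in 96 mM NaCl, 2 mM KCl, 1.8 mM CaCl2, 2 mM MgCl2, 5 mM HEPES pH 7.4 with gentamycin. Two-electrode voltage clamp at 18–22 °C in same bath solution; 3 M KCl electrodes of 0.8–1.5 MΩ; currents filtered at 1 kHz, sampled at 20 kHz. EC50 from Hill equation fit.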

[3] = biological target: Sodium channel protein type 3 subunit alpha (Rattus norvegicus, UniProt P08104); assay: Modulator activity at rat Nav1.3 expressed in Xenopus laevis oocytes assessed as elicitation in sodium current measured after 1 to 4 days by two-electrode voltage clamp assay; format: cell-based, Oocyte; procedure, shortened: as §1
[4] = biological target: Sodium channel protein type 8 subunit alpha (Mus musculus, UniProt Q9WTU3); assay: Modulator activity at mouse Nav1.6 expressed in Xenopus laevis oocytes assessed as elicitation in sodium current measured after 1 to 4 days by two-electrode voltage clamp assay; format: cell-based, Oocyte; procedure, shortened: as §1
[5] = biological target: Sodium channel protein type 4 subunit alpha (Rattus norvegicus, UniProt P15390); assay: Modulator activity at rat Nav1.4 expressed in Xenopus laevis oocytes assessed as elicitation in sodium current measured after 1 to 4 days by two-electrode voltage clamp assay; format: cell-based, Oocyte; procedure, shortened: as §1
[6] = Modulator activity at german cockroach Nav1 expressed in Xenopus laevis oocytes assessed as elicitation in sodium current measured after 1 to 4 days by two-electrode voltage clamp assay; format: cell-based; settings: Blattella germanica, Oocyte; procedure, shortened: as §1
[7] = biological target: Sodium channel protein type 2 subunit alpha (Rattus norvegicus, UniProt P04775); assay: Modulator activity at rat Nav1.2 expressed in Xenopus laevis oocytes assessed as elicitation in sodium current measured after 1 to 4 days by two-electrode voltage clamp assay; format: cell-based, Oocyte; procedure, shortened: as §1
[8] = biological target: Sodium channel protein type 1 subunit alpha (Homo sapiens, UniProt P35498); assay: Modulator activity at human Nav1.1 expressed in Xenopus laevis oocytes assessed as elicitation in sodium current measured after 1 to 4 days by two-electrode voltage clamp assay; format: cell-based, Oocyte; procedure, shortened: as §1
[9] = biological target: Sodium channel protein type 5 subunit alpha (Homo sapiens, UniProt Q14524); assay: Modulator activity at human Nav1.5 expressed in Xenopus laevis oocytes assessed as elicitation in sodium current measured after 1 to 4 days by two-electrode voltage clamp assay; format: cell-based, Oocyte; procedure, shortened: as §1
[10] = Toxicity in Artemia salina assessed as mortality incubated for 24 hrs in dark by microwell assay; format: organism-based
Procedure, shortened: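 Nauplii hatched from cysts in aerated artificial seawater (33 g/L), harvested at 24 h, RT. Peptide at 0.003–300 μM in water, in duplicate wells with water control, plus 10–15 nauplii in salt water. Dead and immobilized nauplii counted under a microscope, then the rest killed with MeOH and all counted. % dead or immobilized per well; EC50 by nonlinear regression.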

Sodium channel protein type 9 subunit alpha, sequence (Q15858 whole entry): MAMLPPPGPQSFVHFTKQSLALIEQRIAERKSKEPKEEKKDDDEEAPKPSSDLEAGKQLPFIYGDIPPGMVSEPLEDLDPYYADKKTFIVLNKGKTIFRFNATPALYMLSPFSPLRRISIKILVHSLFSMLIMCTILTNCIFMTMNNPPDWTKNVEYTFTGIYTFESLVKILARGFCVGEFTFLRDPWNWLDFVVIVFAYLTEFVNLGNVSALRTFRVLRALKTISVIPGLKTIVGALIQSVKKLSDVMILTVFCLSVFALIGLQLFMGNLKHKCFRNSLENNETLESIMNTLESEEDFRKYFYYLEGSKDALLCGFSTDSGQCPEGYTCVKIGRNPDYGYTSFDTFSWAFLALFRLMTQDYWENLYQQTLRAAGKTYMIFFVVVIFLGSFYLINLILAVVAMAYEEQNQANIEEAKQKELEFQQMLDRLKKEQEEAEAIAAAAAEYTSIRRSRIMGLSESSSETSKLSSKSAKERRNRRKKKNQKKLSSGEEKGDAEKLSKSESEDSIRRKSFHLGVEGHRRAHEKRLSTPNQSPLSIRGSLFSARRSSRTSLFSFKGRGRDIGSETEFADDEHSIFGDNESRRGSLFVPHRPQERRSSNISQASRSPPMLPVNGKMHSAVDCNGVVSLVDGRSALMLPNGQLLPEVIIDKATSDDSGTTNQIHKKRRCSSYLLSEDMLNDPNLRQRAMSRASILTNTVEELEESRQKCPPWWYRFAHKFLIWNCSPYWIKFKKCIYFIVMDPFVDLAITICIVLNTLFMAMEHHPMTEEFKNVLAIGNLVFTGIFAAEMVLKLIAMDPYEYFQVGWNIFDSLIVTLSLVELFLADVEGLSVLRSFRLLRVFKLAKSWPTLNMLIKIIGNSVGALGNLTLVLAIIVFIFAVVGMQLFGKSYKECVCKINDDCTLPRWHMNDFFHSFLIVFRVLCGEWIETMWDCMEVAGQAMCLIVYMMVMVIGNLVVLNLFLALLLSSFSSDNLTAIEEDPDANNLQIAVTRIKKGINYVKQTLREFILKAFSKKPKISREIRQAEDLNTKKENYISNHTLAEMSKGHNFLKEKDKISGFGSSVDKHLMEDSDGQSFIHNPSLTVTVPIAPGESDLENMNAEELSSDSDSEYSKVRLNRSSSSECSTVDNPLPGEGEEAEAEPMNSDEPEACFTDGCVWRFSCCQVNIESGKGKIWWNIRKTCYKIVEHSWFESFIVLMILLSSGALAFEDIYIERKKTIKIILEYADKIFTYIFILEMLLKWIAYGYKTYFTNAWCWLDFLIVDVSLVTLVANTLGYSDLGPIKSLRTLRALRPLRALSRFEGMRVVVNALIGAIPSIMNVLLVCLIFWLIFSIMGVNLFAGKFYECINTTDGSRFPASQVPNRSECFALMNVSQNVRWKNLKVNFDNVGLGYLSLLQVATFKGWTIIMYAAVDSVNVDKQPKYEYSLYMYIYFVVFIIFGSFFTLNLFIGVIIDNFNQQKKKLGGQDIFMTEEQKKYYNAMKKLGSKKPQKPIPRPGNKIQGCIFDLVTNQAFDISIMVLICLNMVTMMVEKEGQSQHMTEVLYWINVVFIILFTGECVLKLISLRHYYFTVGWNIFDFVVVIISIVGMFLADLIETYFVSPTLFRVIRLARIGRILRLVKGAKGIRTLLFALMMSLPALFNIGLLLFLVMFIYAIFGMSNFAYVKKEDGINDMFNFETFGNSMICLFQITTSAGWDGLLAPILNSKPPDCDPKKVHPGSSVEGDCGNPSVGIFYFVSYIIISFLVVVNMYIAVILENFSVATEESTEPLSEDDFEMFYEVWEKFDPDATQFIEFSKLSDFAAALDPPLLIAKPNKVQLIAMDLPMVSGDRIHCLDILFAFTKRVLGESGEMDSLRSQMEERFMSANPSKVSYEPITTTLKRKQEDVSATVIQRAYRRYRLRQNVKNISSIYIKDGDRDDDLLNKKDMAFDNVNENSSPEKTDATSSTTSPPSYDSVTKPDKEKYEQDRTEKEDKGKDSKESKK
Sodium channel protein type 5 subunit alpha, sequence (Q14524 whole entry): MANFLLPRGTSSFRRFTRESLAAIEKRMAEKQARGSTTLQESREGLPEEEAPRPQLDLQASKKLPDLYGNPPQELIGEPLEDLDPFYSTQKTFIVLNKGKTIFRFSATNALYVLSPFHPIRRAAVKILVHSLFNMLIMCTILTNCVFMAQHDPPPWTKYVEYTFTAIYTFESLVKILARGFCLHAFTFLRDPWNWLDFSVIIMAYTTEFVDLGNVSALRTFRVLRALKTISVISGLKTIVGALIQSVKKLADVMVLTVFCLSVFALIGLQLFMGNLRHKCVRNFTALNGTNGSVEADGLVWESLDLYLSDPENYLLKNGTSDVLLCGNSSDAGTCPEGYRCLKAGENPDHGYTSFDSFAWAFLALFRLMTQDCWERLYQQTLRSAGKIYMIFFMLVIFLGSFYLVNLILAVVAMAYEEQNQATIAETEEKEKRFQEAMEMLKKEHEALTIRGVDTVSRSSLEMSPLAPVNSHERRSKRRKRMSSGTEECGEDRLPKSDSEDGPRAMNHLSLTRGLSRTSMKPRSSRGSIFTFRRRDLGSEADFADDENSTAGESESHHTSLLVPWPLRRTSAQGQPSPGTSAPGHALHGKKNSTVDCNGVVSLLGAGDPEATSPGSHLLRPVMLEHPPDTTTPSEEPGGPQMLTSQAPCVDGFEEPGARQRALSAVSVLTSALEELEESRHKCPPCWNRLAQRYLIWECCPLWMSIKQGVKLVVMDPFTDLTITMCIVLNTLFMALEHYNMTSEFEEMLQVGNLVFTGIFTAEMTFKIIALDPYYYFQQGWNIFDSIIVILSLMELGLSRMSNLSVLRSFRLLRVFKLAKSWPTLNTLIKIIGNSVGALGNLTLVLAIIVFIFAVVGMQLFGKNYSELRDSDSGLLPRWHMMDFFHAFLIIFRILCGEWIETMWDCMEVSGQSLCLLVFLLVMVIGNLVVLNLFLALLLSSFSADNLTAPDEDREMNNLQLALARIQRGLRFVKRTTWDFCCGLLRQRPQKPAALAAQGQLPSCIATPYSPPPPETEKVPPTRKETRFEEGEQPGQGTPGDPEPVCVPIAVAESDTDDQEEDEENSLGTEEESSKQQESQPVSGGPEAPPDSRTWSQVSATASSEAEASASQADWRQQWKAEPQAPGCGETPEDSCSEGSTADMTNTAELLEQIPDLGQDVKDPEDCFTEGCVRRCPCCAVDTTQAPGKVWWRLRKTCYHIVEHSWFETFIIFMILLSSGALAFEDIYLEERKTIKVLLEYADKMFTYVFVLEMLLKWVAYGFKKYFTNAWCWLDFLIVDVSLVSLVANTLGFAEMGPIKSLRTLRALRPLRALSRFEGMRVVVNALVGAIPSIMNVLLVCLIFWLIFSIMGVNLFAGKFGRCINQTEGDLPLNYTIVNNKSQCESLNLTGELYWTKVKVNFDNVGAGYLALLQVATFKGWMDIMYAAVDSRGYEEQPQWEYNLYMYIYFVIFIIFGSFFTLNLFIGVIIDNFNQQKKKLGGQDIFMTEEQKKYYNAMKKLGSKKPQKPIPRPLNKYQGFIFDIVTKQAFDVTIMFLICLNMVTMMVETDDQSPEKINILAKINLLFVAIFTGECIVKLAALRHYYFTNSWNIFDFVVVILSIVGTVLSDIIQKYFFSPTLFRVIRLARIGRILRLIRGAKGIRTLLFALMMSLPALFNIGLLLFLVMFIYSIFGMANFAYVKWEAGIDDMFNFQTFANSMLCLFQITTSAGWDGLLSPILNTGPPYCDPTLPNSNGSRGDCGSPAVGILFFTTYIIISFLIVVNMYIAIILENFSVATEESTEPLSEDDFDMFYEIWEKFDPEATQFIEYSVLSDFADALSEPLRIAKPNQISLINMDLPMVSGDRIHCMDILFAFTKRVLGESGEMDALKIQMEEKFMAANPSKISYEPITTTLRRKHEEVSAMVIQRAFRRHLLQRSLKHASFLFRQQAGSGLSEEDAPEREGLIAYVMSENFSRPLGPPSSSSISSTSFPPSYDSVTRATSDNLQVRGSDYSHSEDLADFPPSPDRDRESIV

Row | Structure (SMILES) | EC50 [1] | EC50 ([2]; oocyte) [nM] | EC50 ([3]; oocyte) [nM] | EC50 ([4]; oocyte) [nM] | EC50 ([5]; oocyte) [nM] | EC50 [6] [nM] | EC50 ([7]; oocyte) [nM] | EC50 ([8]; oocyte) [nM] | EC50 ([9]; oocyte) [nM] | EC50 at 24 h [10] [nM] | EC50 [2] [nM] | EC50 [3] [nM] | EC50 [4] [nM] | EC50 [5] [nM] | EC50 [7] [nM] | EC50 [8] [nM] | EC50 [9] [nM]
1 | CC[C@H](C)[C@@H]1NC(=O)[C@@H](NC(=O)CN)CSSC[C@@H]2NC(=O)[C@@H]3CSSC[C@@H](C(=O)N[C@@H](CC(N)=O)C(=O)N[C@H](CCCCN)C(=O)N4C[C@@H](O)C[C@H]4C(=O)N[C@@H](CC(N)=O)C(=O)N[C@@H](CCC(N)=O)C(=O)O)NC(=O)[C@H](Cc4cnc[nH]4)NC(=O)[C@H](Cc4ccccc4)NC(=O)[C@H](CC(N)=O)NC(=O)[C@H](Cc4c[nH]c5ccccc45)NC(=O)CNC(=O)[C@H](CSSC[C@H](NC(=O)[C@H](CCSC)NC(=O)[C@H](CO)NC(=O)CNC(=O)[C@H](C(C)C)NC(=O)[C@@H]4CCCN4C1=O)C(=O)N[C@@H]([C@@H](C)O)C(=O)N[C@@H](CC(C)C)C(=O)N[C@@H](CO)C(=O)N[C@@H](CC(N)=O)C(=O)NCC(=O)N3)NC(=O)[C@H](CC(N)=O)NC(=O)[C@H](CCCCN)NC(=O)[C@H]([C@@H](C)O)NC2=O | Not Active | 129 | 170 | 148 | 811 | 9.5 | 50.4 | 172 | 156 | 6100 |  |  |  |  |  |  | 
2 | CC[C@H](C)[C@@H]1NC(=O)[C@@H](NC(=O)CN)CSSC[C@@H]2NC(=O)[C@@H]3CSSC[C@@H](C(=O)N[C@@H](CC(N)=O)C(=O)N4C[C@@H](O)C[C@H]4C(=O)N4C[C@@H](O)C[C@H]4C(=O)N[C@@H](CC(N)=O)C(=O)N[C@@H](CCC(N)=O)C(=O)O)NC(=O)[C@H](CCCCN)NC(=O)[C@H](Cc4ccccc4)NC(=O)[C@H](CC(N)=O)NC(=O)[C@H](Cc4c[nH]c5ccccc45)NC(=O)CNC(=O)[C@H](CSSC[C@H](NC(=O)[C@H](Cc4ccccc4)NC(=O)[C@H](CO)NC(=O)CNC(=O)[C@H]([C@@H](C)O)NC(=O)[C@H](CO)NC1=O)C(=O)N[C@@H]([C@@H](C)O)C(=O)N[C@@H](CC(C)C)C(=O)N[C@@H](CO)C(=O)N[C@@H](CCCCN)C(=O)NCC(=O)N3)NC(=O)[C@H](CC(N)=O)NC(=O)[C@H](CCCCN)NC(=O)[C@H]([C@@H](C)O)NC2=O | Not Active |  |  |  |  | 11.1 |  |  |  | 400 | 80.5 | 12.9 | 124 | 14.6 | 134 | 92 | 27.8
3 | CC[C@H](C)[C@@H]1NC(=O)[C@@H](NC(=O)CN)CSSC[C@@H]2NC(=O)[C@@H]3CSSC[C@@H](C(=O)N[C@@H](CC(N)=O)C(=O)N4C[C@@H](O)C[C@H]4C(=O)N4C[C@@H](O)C[C@H]4C(=O)N[C@@H](CC(N)=O)C(=O)N[C@@H](CCC(N)=O)C(=O)O)NC(=O)[C@H](CCCCN)NC(=O)[C@H](Cc4ccccc4)NC(=O)[C@H](CC(N)=O)NC(=O)[C@H](Cc4c[nH]c5ccccc45)NC(=O)CNC(=O)[C@H](CSSC[C@H](NC(=O)CNC(=O)[C@H](CO)NC(=O)CNC(=O)[C@H]([C@@H](C)O)NC(=O)[C@H](CCCCN)NC1=O)C(=O)N[C@@H]([C@@H](C)O)C(=O)N[C@@H](CC(C)C)C(=O)N[C@@H](CO)C(=O)N[C@@H](CCCCN)C(=O)NCC(=O)N3)NC(=O)[C@H](CC(N)=O)NC(=O)[C@H](CCCCN)NC(=O)[C@H]([C@@H](C)O)NC2=O | Not Active |  |  |  |  | 97.5 |  |  |  | 4700 | 102 | 139 | 92.8 | 150 | 138 | 126 | 108
4 | CC[C@H](C)[C@@H]1NC(=O)[C@@H](NC(=O)CN)CSSC[C@@H]2NC(=O)[C@@H]3CSSC[C@@H](C(=O)N[C@@H](CC(N)=O)C(=O)N4C[C@@H](O)C[C@H]4C(=O)N4C[C@@H](O)C[C@H]4C(=O)N[C@@H](CC(N)=O)C(=O)N[C@@H](CCC(N)=O)C(=O)O)NC(=O)[C@H](Cc4cnc[nH]4)NC(=O)[C@H](Cc4ccccc4)NC(=O)[C@H](CC(N)=O)NC(=O)[C@H](Cc4c[nH]c5ccccc45)NC(=O)CNC(=O)[C@H](CSSC[C@H](NC(=O)[C@H](Cc4ccccc4)NC(=O)[C@H](CO)NC(=O)CNC(=O)[C@H]([C@@H](C)O)NC(=O)[C@H](C)NC1=O)C(=O)N[C@@H]([C@@H](C)O)C(=O)N[C@@H](CC(C)C)C(=O)N[C@@H](CO)C(=O)N[C@@H](CCCCN)C(=O)NCC(=O)N3)NC(=O)[C@H](CC(N)=O)NC(=O)[C@H](CCCCN)NC(=O)[C@H]([C@@H](C)O)NC2=O | Not Active |  |  |  |  | 7.8 |  |  |  | 400 | 73 | 9.4 | 66.9 | 15.4 | 156 | 102 | 133
5 | CC[C@H](C)[C@@H]1NC(=O)[C@@H](NC(=O)CN)CSSC[C@@H]2NC(=O)[C@@H]3CSSC[C@@H](C(=O)N[C@@H](CC(N)=O)C(=O)N4C[C@@H](O)C[C@H]4C(=O)N4C[C@@H](O)C[C@H]4C(=O)N[C@@H](CC(N)=O)C(=O)N[C@@H](CCC(N)=O)C(=O)O)NC(=O)[C@H](CCCCN)NC(=O)[C@H](Cc4ccccc4)NC(=O)[C@H](CC(N)=O)NC(=O)[C@H](Cc4c[nH]c5ccccc45)NC(=O)CNC(=O)[C@H](CSSC[C@H](NC(=O)[C@H](C(C)C)NC(=O)[C@H](CO)NC(=O)CNC(=O)[C@H]([C@@H](C)O)NC(=O)[C@H](C)NC1=O)C(=O)N[C@@H]([C@@H](C)O)C(=O)N[C@@H](CC(C)C)C(=O)N[C@@H](CO)C(=O)N[C@@H](CCCCN)C(=O)NCC(=O)N3)NC(=O)[C@H](CC(N)=O)NC(=O)[C@H](CCCCN)NC(=O)[C@H]([C@@H](C)O)NC2=O | Not Active |  |  |  |  | 87.2 |  |  |  | 2900 | 1300 | 128 | 1360 | 1150 | 97.9 | 126 | 149
6 | CC[C@H](C)[C@@H]1NC(=O)[C@@H](NC(=O)CN)CSSC[C@@H]2NC(=O)[C@@H]3CSSC[C@@H](C(=O)N[C@@H](CC(N)=O)C(=O)N4C[C@@H](O)C[C@H]4C(=O)N4C[C@@H](O)C[C@H]4C(=O)N[C@@H](CC(N)=O)C(=O)N[C@@H](CCC(N)=O)C(=O)O)NC(=O)[C@H](Cc4cnc[nH]4)NC(=O)[C@H](Cc4ccccc4)NC(=O)[C@H](CC(N)=O)NC(=O)[C@H](Cc4c[nH]c5ccccc45)NC(=O)CNC(=O)[C@H](CSSC[C@H](NC(=O)[C@H](Cc4ccccc4)NC(=O)[C@H](CO)NC(=O)CNC(=O)[C@H]([C@@H](C)O)NC(=O)[C@H](CCCCN)NC1=O)C(=O)N[C@@H]([C@@H](C)O)C(=O)N[C@@H](CC(C)C)C(=O)N[C@@H](CO)C(=O)N[C@@H](CCCCN)C(=O)NCC(=O)N3)NC(=O)[C@H](CC(N)=O)NC(=O)[C@H](CCCCN)NC(=O)[C@H]([C@@H](C)O)NC2=O | Not Active |  |  |  |  | 2.6 |  |  |  | 2800 | 97.2 | 106 | 36.3 | 46.4 | 24.3 | 7.9 | 215
